Results on 24 molecules are retold here after ChEMBL document CHEMBL1140065, “Potent cationic inhibitors of West Nile virus NS2B/NS3 protease with serum stability, cell permeability and antiviral activity” (J Med Chem, 2008).

One data set addresses Genome polyprotein (West Nile virus, UniProt P06935). In words: Inhibition of WNV recombinant NS2B-NS3 protease.
Data set [1] has as its target Genome polyprotein (West Nile virus) (UniProt P06935). Kind of data set: Inhibition of WNV recombinant NS2B-NS3 protease at 10 uM. In short, it runs like this:
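Single-concentration screen at 10 µM inhibitor, scoring inhibition of recombinant WNV protease processing of the chromogenic tetrapeptide substrate Ac-LKKR-pNA.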

The target in data set [2] is Plasminogen (Homo sapiens) (UniProt P00747). In words: Inhibition of human plasmin at 1 uM.
For data set [3], the target named is Urokinase-type plasminogen activator (Homo sapiens) (UniProt P00749). In words: Inhibition of human urokinase at 1 uM.
For another data set, the species on record is Bos taurus. Kind of data set: Inhibition of bovine trypsin at 1 uM.
The subject of data set [4] is West Nile virus. In words: Antiviral activity against WNV Kunjin infected african green monkey Vero cells assessed as reduction in plaque size measured at 48 hrs postinfection. In kind it is functional, organism-based. In short, it runs like this:
(§1)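 Vero cells were seeded at 4 × 10^4 per well and grown to about 90% confluence, then washed with PBS and serum-free medium. Cells were coinfected with WNV Kunjin (moi 0.04) plus compound at 100 nM–200 µM for 2 h at 37 °C. Overlay was M199, 3% FBS, 1.2% carboxymethyl cellulose, 48 h. Plaques were immunostained with anti-NS1 antibody and read as infrared area; ten plaques averaged per well, duplicates, IC50 from dose-response.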

The subject of data set [5] is West Nile virus. Kind of data set: Antiviral activity against WNV Kunjin infected african green monkey Vero cells assessed as reduction in plaque size at 12.5 uM measured at 48 hrs postinfection. In kind it is functional, organism-based. Put shortly:
as §1

Data set [6] addresses Coagulation factor X (Bos taurus) (UniProt P00743). In words: Inhibition of bovine factor 10a at 1 uM.
The next data set relates to Vero. Kind of data set: Cytotoxicity against african green monkey Vero cells upto 400 uM after 72 hrs by MTT assay. In kind it is cell-based. As to conditions: chlorocebus sabaeus. In short, it runs like this:
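MTT viability in Vero cells seeded at 4 × 10^4 per well and grown to about 90% confluence (~12 h). Fresh medium held compound at 5 nM–400 µM, with control medium ± DMSO. After 72 h, MTT was added for 3.5 h at 37 °C, then HCl/isopropanol for 4 h at RT. Absorbance was read at 550 nm; CC50 estimated; duplicates.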
In general terms: Formazan colour is commonly taken as a measure of viable cells.

Calls of active or inactive are those of the source. The calls are words filed in the database; no cut-off is given here. Starred links: 1 amine or outer side, 2 acyl side, 3 side chain; linkers in the order of their positions; H or OH if unused. Non-standard residues stand in square brackets, D forms with d. Residues, ends and D or L forms follow the SMILES beside them. *: point of attachment. Hydrocinnamoyl = O=C(CCc1ccccc1)*; hArg = N=C(N)NCCCC[C@H](N)C(=O)O; Cit = NC(=O)NCCC[C@H](N)C(=O)O; Orn = NCCC[C@H](N)C(=O)O; 2Abz = Nc1ccccc1C(=O)O; Cbz = O=C(OCc1ccccc1)*; PhAc = O=C(Cc1ccccc1)*; CO = O=C([*:1])[*:2]; NHBn = c1ccc(CN*)cc1; Bz = O=C(c1ccccc1)* A value given as a limit tells only on which side of the number the result lay.

Chain of Genome polyprotein (West Nile virus) (P06935 whole entry): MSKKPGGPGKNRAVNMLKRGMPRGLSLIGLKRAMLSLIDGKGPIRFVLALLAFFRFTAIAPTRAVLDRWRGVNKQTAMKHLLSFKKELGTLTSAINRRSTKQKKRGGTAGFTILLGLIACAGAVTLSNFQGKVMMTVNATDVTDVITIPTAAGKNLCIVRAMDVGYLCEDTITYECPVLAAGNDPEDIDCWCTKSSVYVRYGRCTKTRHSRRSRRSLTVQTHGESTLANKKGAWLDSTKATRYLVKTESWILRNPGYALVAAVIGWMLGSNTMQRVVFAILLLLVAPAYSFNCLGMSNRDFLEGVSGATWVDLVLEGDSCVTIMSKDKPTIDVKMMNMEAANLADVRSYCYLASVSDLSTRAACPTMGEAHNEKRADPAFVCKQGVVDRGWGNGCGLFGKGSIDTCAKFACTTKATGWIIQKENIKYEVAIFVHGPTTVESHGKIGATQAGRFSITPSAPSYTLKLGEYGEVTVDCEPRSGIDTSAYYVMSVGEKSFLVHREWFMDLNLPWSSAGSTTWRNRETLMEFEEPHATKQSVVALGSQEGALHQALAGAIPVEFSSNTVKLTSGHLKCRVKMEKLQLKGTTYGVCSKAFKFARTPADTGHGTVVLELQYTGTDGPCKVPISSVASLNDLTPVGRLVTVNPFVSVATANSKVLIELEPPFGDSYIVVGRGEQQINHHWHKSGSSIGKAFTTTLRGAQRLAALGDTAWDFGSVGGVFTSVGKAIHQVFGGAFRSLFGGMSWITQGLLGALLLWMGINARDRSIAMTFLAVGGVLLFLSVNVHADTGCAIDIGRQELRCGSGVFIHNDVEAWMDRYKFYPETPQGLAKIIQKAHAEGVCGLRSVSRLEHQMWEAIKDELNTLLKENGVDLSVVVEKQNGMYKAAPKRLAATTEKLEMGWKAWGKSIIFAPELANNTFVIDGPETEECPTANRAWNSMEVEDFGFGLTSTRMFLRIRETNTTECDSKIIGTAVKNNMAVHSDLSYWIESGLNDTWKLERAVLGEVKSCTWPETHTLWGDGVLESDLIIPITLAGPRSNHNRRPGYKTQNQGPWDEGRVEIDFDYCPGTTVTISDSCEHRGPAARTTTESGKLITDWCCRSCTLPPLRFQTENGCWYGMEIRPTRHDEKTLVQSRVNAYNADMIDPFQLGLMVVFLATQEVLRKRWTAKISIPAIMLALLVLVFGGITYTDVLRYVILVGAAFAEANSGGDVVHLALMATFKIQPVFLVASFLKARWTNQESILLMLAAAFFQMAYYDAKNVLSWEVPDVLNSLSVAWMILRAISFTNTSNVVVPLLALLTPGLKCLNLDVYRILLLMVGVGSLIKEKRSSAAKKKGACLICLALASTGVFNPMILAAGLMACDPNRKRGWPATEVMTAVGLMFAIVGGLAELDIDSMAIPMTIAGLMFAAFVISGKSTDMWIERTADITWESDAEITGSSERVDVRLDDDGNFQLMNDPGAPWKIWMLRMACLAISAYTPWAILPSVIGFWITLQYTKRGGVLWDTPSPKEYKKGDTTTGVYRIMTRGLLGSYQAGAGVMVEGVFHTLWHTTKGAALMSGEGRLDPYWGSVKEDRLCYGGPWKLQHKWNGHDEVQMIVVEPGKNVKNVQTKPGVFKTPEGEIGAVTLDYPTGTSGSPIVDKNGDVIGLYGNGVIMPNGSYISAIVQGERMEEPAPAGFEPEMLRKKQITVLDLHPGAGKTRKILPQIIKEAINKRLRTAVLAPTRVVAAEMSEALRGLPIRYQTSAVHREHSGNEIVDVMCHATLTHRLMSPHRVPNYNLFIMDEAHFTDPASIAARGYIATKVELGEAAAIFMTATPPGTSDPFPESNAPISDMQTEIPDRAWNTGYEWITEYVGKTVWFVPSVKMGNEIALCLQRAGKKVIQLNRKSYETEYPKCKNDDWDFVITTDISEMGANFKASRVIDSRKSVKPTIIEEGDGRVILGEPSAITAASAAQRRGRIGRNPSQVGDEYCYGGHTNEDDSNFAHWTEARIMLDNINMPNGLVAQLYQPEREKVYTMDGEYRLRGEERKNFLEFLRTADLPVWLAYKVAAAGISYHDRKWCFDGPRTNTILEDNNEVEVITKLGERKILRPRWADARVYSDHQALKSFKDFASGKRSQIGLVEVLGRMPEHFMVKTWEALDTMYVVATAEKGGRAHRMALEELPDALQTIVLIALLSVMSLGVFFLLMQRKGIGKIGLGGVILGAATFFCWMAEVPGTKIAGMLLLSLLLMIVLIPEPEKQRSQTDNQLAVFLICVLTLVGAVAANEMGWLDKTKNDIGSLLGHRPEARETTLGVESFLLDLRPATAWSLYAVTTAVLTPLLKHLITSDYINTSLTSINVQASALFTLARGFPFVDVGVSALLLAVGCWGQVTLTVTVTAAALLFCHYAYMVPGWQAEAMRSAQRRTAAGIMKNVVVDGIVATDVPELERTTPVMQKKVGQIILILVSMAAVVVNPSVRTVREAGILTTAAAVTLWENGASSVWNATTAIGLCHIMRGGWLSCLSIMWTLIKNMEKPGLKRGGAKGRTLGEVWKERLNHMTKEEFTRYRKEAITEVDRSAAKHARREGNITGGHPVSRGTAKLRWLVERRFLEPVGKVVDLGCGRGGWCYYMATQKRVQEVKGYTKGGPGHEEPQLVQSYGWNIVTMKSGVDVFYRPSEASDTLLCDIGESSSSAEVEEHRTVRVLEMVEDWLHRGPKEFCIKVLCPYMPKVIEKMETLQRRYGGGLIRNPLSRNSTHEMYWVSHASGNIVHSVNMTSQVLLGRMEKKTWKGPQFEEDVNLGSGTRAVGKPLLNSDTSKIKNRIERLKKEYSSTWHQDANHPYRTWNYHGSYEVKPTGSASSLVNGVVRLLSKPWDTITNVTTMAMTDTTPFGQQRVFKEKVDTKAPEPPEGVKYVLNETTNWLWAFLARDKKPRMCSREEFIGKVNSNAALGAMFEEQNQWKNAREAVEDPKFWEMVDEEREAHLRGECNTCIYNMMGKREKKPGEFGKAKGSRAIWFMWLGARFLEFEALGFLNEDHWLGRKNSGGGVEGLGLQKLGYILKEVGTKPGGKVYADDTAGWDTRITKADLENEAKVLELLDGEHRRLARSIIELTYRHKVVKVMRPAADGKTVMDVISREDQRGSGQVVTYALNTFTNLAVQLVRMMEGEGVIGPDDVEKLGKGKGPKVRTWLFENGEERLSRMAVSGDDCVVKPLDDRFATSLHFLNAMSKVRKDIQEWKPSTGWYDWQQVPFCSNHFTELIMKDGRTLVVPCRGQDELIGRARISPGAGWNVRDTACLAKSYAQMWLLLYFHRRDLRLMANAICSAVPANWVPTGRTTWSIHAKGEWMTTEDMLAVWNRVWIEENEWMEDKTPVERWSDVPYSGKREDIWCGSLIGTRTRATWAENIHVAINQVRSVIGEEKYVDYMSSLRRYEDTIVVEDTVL
Chain of Genome polyprotein (P06935 1371-1501 limits assumed): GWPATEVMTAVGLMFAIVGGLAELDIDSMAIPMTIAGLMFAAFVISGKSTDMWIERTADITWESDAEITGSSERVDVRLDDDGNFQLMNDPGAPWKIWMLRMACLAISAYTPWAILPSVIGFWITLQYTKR
Chain of Genome polyprotein (P06935 1502-2120 limits assumed): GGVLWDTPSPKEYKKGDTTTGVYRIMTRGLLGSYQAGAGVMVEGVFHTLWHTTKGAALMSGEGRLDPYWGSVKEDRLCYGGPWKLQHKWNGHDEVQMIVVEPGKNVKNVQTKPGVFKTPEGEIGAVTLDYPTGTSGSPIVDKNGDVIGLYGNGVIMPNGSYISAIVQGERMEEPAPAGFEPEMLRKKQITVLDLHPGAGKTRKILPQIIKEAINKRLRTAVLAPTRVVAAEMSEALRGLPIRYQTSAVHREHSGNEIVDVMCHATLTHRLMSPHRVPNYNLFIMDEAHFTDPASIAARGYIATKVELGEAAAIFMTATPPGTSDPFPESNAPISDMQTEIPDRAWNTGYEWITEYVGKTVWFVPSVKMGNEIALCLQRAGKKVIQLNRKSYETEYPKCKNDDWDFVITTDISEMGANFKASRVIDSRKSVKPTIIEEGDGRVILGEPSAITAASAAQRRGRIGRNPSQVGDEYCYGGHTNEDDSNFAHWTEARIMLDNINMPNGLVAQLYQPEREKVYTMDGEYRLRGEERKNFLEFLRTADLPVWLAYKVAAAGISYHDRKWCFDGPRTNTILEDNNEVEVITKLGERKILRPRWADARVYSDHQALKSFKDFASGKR
Chain of Coagulation factor X (Bos taurus) (P00743 41-180 limits assumed): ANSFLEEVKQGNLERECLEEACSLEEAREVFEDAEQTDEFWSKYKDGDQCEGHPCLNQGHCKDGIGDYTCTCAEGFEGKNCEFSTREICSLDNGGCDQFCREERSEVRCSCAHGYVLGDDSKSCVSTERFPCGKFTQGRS
Chain of Coagulation factor X (Bos taurus) (P00743 234-492 limits assumed): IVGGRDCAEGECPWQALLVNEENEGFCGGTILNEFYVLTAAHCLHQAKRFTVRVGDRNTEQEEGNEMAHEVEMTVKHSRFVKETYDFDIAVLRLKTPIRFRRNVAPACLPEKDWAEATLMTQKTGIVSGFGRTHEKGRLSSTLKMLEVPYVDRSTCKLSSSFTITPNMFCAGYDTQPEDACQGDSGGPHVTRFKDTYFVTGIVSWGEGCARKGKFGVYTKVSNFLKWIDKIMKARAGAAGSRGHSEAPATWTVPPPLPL

With `COc1cccc(CC(=O)N[C@@H](CCCCN)C(=O)N[C@@H](CCCCN)C(=O)N[C@H](C=O)CCCN=C(N)N)c1`, at Genome polyprotein, the half-maximal inhibitory concentration (IC50) – broadly, the midpoint of a concentration-inhibition curve – came to 60 nM and the Ki (as a rule, the equilibrium dissociation constant of an inhibitor or competing ligand from its target) was 11 nM.
For the molecule `N=C(N)NCCC[C@@H](C=O)NC(=O)[C@H](CCCCN)NC(=O)[C@H](CCCCN)NC(=O)/C=C/c1ccccc1`, at Genome polyprotein, the half-maximal inhibitory concentration (IC50) amounted to 580 nM and the inhibitory constant (Ki) was determined as 104 nM. For the same molecule, the inhibition (usually the drop in the measured response relative to a control, in per cent) in [1] was greater than 80%.
In the case of `COc1ccc2ccc([C@H](C)C(=O)N[C@@H](CCCCN)C(=O)N[C@@H](CCCCN)C(=O)N[C@H](C=O)CCCNC(=N)N)cc2c1`, at Genome polyprotein, the IC50 worked out at 112 nM and the inhibition constant (Ki) was 20 nM. In [1], the inhibition was greater than 80%.
For `N=C(N)NCCC[C@@H](C=O)NC(=O)[C@H](CCCCN)NC(=O)[C@H](CCCCN)NC(=O)Cc1ccc(-c2ccccc2)cc1` the same measures were 32 nM, 6 nM and greater than 80%.
In the case of `NCCCC[C@H](NC(=O)c1ccc2ccccc2c1)C(=O)N[C@@H](CCCCN)C(=O)N[C@H](C=O)CCCN=C(N)N`, on Genome polyprotein, the IC50 stood at 231 nM and the Ki was found to be 41 nM.
The like results for `N=C(N)NCCC[C@@H](C=O)NC(=O)[C@H](CCCCN)NC(=O)[C@H](CCCCN)NC(=O)COc1ccccc1` were, in that order, 107 nM and 19 nM.
On to `COc1cccc(CC(=O)N[C@@H](CCCCN)C(=O)N[C@@H](CCCCN)C(=O)N[C@H](C=O)CCCNC(=N)N)c1`, for which the inhibition in data set [1] is greater than 80%.
Still for that read-out and setting: the figure for `N=C(N)NCCC[C@@H](C=O)NC(=O)[C@H](CCCCN)NC(=O)[C@H](CCCCN)NC(=O)c1ccc2ccccc2c1` is greater than 80%.
As for `NCCCC[C@H](NC(=O)c1ccccc1)C(=O)N[C@@H](CCCCN)C(=O)N[C@H](C=O)CCCN=C(N)N` (Bz-Lys-Lys-Arg-aldehyde), at Genome polyprotein, the IC50 turned out to be 271 nM and the Ki worked out at 49 nM.
For `NCCCC[C@H](NC(=O)OCc1ccccc1)C(=O)N[C@@H](CCCCN)C(=O)N[C@H](C=O)CCCN=C(N)N` (Cbz-Lys-Lys-Arg-aldehyde) the same measures were 222 nM and 40 nM.
For `N=C(N)NCCC[C@@H](C=O)NC(=O)[C@H](CCCCN)NC(=O)[C@H](CCCCN)NC(=O)c1ccccc1N` (H-[2Abz]KKR-aldehyde) the same measures were 891 nM and 160 nM.
The like results for `NCCCC[C@H](NC(=O)CCc1ccccc1)C(=O)N[C@@H](CCCCN)C(=O)N[C@H](C=O)CCCN=C(N)N` (Hydrocinnamoyl-Lys-Lys-Arg-aldehyde) were, in that order, 454 nM and 81 nM.
For the molecule `NCCCC[C@H](NC(=O)[C@H](CCCN=C(N)N)NC(=O)Cc1ccccc1)C(=O)N[C@H](C=O)CCCN=C(N)N` (PhAc-Arg-Lys-Arg-aldehyde), on Genome polyprotein, the IC50 turned out to be 154 nM and the inhibition constant (Ki) amounted to 28 nM.
For `N=C(N)NCCC[C@@H](C=O)NC(=O)[C@H](CCCNC(=N)N)NC(=O)[C@H](CCCCN)NC(=O)Cc1ccccc1` (PhAc-Lys-Arg-Arg-aldehyde) the same measures were 325 nM and 58 nM.
For the molecule `N=C(N)NCCC[C@@H](C=O)NC(=O)[C@H](CCCCN)NC(=O)[C@H](CCCCN)NC(=O)Cc1ccccc1` (PhAc-Lys-Lys-Arg-aldehyde), the inhibition was 12% in [2]; 0% in data set [3]; 25% in the data set filed under Bos taurus; 0% in [6]; greater than 80% in [1]. In the data set with West Nile virus [4], the half-inhibitory concentration (IC50) was 1600 nM. Besides, the result with West Nile virus [5] was Active.
As for `NCCCC[C@H](NC(=O)Cc1ccccc1)C(=O)N[C@@H](CCCCN)C(=O)N[C@H](C=O)CCCN=C(N)N` (PhAc-Lys-Lys-Arg-aldehyde), in the data set on Vero, the Activity result is listed as “Non-toxic”. For the same molecule, at Genome polyprotein, the IC50 turned out to be 51 nM and the inhibition constant (Ki) came out at 9 nM.
As to `NCCCC[C@H](NC(=O)Cc1ccccc1)C(=O)N[C@@H](CCCCN)C(=O)N[C@H](C=O)Cc1c[nH]c2ccccc12` (PhAc-Lys-Lys-Trp-aldehyde), on Genome polyprotein, the IC50 was 25700 nM and the inhibition constant Ki came out at 4600 nM.
In the case of `N=C(N)NCCC[C@@H](C=O)NC(=O)[C@H](CCCNC(N)=O)NC(=O)[C@H](CCCCN)NC(=O)Cc1ccccc1` (PhAc-Lys-[Cit]-Arg-aldehyde), at Genome polyprotein, the IC50 turned out to be 11600 nM and the inhibition constant (Ki) is 2070 nM.
`N=C(N)NCCC[C@@H](C=O)NC(=O)[C@H](CCCN)NC(=O)[C@H](CCCCN)NC(=O)Cc1ccccc1` (PhAc-Lys-[Orn]-Arg-aldehyde): on Genome polyprotein, the 50% inhibitory concentration (IC50) stood at 73 nM and the inhibition constant (Ki) worked out at 13 nM.
For `N=C(N)NCCCC[C@H](NC(=O)[C@H](CCCCN)NC(=O)Cc1ccccc1)C(=O)N[C@H](C=O)CCCNC(=N)N` (PhAc-Lys-[hArg]-Arg-aldehyde) the same measures were 297 nM and 53 nM.
For `N=C(N)NCCC[C@@H](C=O)NC(=O)[C@H](CCCCN)NC(=O)[C@H](CCCNC(N)=O)NC(=O)Cc1ccccc1` (PhAc-[Cit]-Lys-Arg-aldehyde) the same measures were 619 nM and 111 nM.
The like results for `N=C(N)NCCC[C@@H](C=O)NC(=O)[C@H](CCCCN)NC(=O)[C@H](CCCN)NC(=O)Cc1ccccc1` (PhAc-[Orn]-Lys-Arg-aldehyde) were, in that order, 255 nM and 46 nM.
On to `N=C(N)NCCCC[C@H](NC(=O)Cc1ccccc1)C(=O)N[C@@H](CCCCN)C(=O)N[C@H](C=O)CCCNC(=N)N` (PhAc-[hArg]-Lys-Arg-aldehyde), for which, at Genome polyprotein, the concentration for half-maximal inhibition (IC50) is 254 nM and the Ki was 44 nM.
Take `N=C(N)NCCC[C@@H](C=O)NC(=O)[C@H](CCCCN)NC(=O)[C@H](CCCCN)NC(=O)NCc1ccccc1` ({NHBn-CO}-Lys-Lys-Arg-aldehyde): at Genome polyprotein, the half-maximal inhibitory concentration (IC50) came out at 146 nM and the inhibition constant (Ki) was found to be 26 nM. The inhibition in [1] is greater than 80%.
